# Bioassay records as filed in PubChem BioAssay.
# Sampled rows, rich in hits. Any-hit rate of the full collection: about 29%.
# tolC growth inh: E. coli tolC mutant growth inhibition; E. coli BW25113 tolC mutant growth, OD615; 2.2% of 65,000 active; AID 573; growth inhibition, % at 10 µM (by protocol);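 active = growth inhibition at or above a cutoff equal to the mean over every tested compound plus 3 SD, cut at about 60% in these data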;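 note: growth measured after 20 h incubation at 37 °C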
#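 Doses: one dose of 10 µM final / Material: E. coli BW25113 ΔtolC::kan, tolC deletion mutant strain / Buffer or medium: LB with kanamycin 50 µg/mL / Evaluation: percent growth inhibition / Detection: optical density read at 615 nm / Incubation: 37 °C, 20 h exposure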
# CYP2C9 act: CYP2C9 (human) activation; P11712; recombinant CYP2C9, luciferin-H conversion, luminescence; active compounds read high; factor 1 = untreated enzyme, 0 = blocked; activation factor at 5 µM; 1.4% of 96,000 active;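 active = activation factor of 2 or more for CYP2C9 at a 5 µM dose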;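 note: 0 = sulfaphenazole-blocked wells and 1 = vehicle-only wells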
# Target sequence (P11712 whole entry, looked up): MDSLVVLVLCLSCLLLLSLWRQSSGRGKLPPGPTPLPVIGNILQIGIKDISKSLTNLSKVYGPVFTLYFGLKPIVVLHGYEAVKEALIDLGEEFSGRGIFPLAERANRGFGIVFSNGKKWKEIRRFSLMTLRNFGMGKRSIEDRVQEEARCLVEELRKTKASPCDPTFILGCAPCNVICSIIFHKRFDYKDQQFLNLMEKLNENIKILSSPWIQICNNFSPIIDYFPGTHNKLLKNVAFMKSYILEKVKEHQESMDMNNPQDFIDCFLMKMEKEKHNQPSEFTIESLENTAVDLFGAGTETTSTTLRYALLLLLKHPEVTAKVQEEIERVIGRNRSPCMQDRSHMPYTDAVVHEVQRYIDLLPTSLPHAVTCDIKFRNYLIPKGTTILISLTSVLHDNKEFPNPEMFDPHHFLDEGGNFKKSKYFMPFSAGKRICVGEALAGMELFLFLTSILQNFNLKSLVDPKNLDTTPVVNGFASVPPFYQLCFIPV
# CYP2C19 activ: cytochrome P450 2C19 (human) activation; P33261; recombinant CYP2C19, luciferin-H EGE luminescence; active compounds read high; 0 = fully inhibited enzyme, 1 = untreated enzyme; activation factor at 5 µM; 96,000 tested, under 10 active; AID 1025;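 active = activation factor of at least 2 at 5 µM in the primary screen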;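 note: 0 = wells with 2.5 mM tranylcypromine and 1 = vehicle-only wells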
# E coli WT exp: blocks growth of wild type E. coli BW25113; OD600 absorbance; growth inhibition, % at 100 µM; 0.15% of 98,000 active;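 active = growth inhibition above about 50% at one test dose, limit read from the data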;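 note: growth measured after 20 h incubation at 37 °C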
# CYP2C19 inh: inhibitors of human CYP2C19; P33261; CYP2C19 Supersomes, luciferin-H EGE luminescence, 30 min; inhibition, % at 5 µM; 21% of 96,000 active;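 active = CYP2C19 inhibition above a set limit at 5 µM in the primary screen, cut at about 50% in these data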;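 note: plate controls were negative control wells for no effect and 2.5 mM tranylcypromine positive control for full effect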
# CYP2C9 inh: human CYP2C9 inhibition; P11712; CYP2C9 Supersomes, luciferin-H conversion, luminescence; inhibition, % at 5 µM; 20% of 96,000 active; AID 777;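 active = blocking of liver enzyme CYP2C9 beyond about 50% at 5 µM, limit read from the data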
# Numbers without * were called inactive; . = no result given.
SMILES,tolC growth inh,CYP2C9 act,CYP2C19 activ,E coli WT exp,CYP2C19 inh,CYP2C9 inh
Cc1ccccc1CSCCNC(=O)CN(c1ccc2c(c1)OCO2)S(C)(=O)=O,-4,0.4,0.4,-4,64*,56*
Cc1nnc(SCC(=O)Nc2ncc(Cc3ccc(F)cc3)s2)n1N,-2,0.8,0.9,-2,5,20
C=CCOc1ccc(CNn2c(C)n[nH]c2=S)cc1OC,.,0.9,0.4,1,61*,10
N/C(=N/O)c1nc(N2CCCCC2)nc(N2CCCCC2)n1,56,.,.,3,.,.
O=C(c1cc2ccccc2oc1=O)N1CCN(CCc2ccccc2)CC1,-9,1,1.1,-3,-5,-1
O=C(c1ccccc1)c1ccc2ccccc2n1,.,1.3,0.3,6,69*,-31
C=CCc1c(C)nc(SCc2nc3ccccc3c(=O)[nH]2)[nH]c1=O,100*,0.3,0.8,5,16,67*
COc1ccc(C2Nc3ccccc3C(=O)N2Cc2ccccc2)cc1COc1ccccn1 (stereo unspecified),.,0.4,0.5,-13,54*,61*
O=C(Cc1cccs1)NCc1ccc2c(c1)OCO2,11,0.6,0.1,3,92*,38
CCOC(=O)c1nnn(-c2nonc2N)c1-c1ccc(OCC)cc1,12,0.1,0,8,99*,89*
COc1cccc(CNC(=O)CCS(=O)(=O)c2cccc3nonc23)c1,2,1.2,0.6,3,42,-19
CC1=C(C#N)C(Nc2cccc(C)n2)(C(F)(F)F)C(=O)N1 (stereo unspecified),0,1.1,0.2,0,75*,-7
CN(C(=O)c1cccnc1)c1nnc(-c2cnccn2)s1,-30,1,1.1,-3,-14,0
CCCCCCOC(=O)c1ccccc1NC(=O)/C=C/C(=O)O,.,0.8,1,6,4,22
CN1c2ccccc2C(O)=C(C(=S)Nc2ccccc2)S1(=O)=O,.,0.2,1,-8,1,82*
CCn1nc(C(=O)OCC(=O)c2c[nH]c3ccccc23)c2ccccc2c1=O,48,0.3,0.7,-2,32,72*
O=S(=O)(Cc1ccccc1)N1CCCCC1,.,1.1,0.6,-12,44,-10
CC(C)CC(=O)OCc1cn(-c2ccccc2)nn1,.,0.9,0.8,13,20,5
COC(=O)C(C(=O)OC)=C(/C=C/C=C/N(C)C)N(C)C,-1,1.1,1,3,-4,-14
CC(OC(=O)c1cc2sccc2n1C)C(=O)NCc1ccc2c(c1)OCO2 (stereo unspecified),-9,0.2,0.7,-11,32,82*
O=C(c1ccco1)N1CCN(C(c2cccs2)c2nnnn2C2CCCC2)CC1 (stereo unspecified),.,0.3,0.5,-8,55*,68*
COCCCNC(=O)c1cccs1,.,0.9,0.8,2,15,10
O=C(Nc1ccc2c(c1)OCCO2)C1CCCN(S(=O)(=O)c2cccc3nsnc23)C1 (stereo unspecified),.,0.6,0.7,9,32,42
COCC(=O)Nc1ccc(C(C)C)cc1,.,0.9,0.8,4,16,7
COc1ccc(C(C(=O)NC2CCCC2)N2CCc3ccccc32)cc1 (stereo unspecified),-2,1,1.1,2,-14,2
SMILES,tolC growth inh,CYP2C9 act,CYP2C19 activ,E coli WT exp,CYP2C19 inh,CYP2C9 inh
Cc1ccc(C(=O)NNC(=S)Nc2cccc3ccccc23)s1,.,0.3,0.6,0,38,65*
CC1=C(C(=O)Nc2cccc(C)n2)C(c2ccc3c(c2)OCO3)C2=C(CC(c3ccco3)CC2=O)N1 (stereo unspecified),13,0.1,0.1,-8,86*,94*
COc1cc(OC)cc(C(=O)NCCn2ccc3ccccc32)c1,12,0.9,0.2,-2,78*,10
COc1ccc(C(=O)/C=C/N2CCCCC2)cc1OC,-4,2.6*,1,1,4,-159
O=C(NNc1ccc(C2CCCCC2)cc1)C(O)(c1ccccc1)c1cccs1 (stereo unspecified),.,0.7,0.8,-12,17,28
Nc1cc(N)nc(SCC(=O)Nc2ccc(Br)cc2Cl)n1,19,0.4,0.3,.,74*,56*
Cc1cccc2cc(C#N)c(NCCCn3ccnc3)nc12,54,0,0,16,98*,98*
Cc1ccc2nsnc2c1S(=O)(=O)NCc1cccnc1,-13,0.8,0.7,8,29,20
CCOc1ccccc1CN1C(=O)c2ccccc2C1C(=O)NC(C)CC (stereo unspecified),.,1,1,0,-2,1
O=C1c2ccccc2-c2onc3ccc(NCCCn4ccnc4)c1c23,4,0,0.1,26,92*,97*
COc1cccc(NC(=O)CSc2nnc(-c3ccc(C)cc3)o2)c1,-7,0.9,1.2,-7,-16,7
COCCNC(=O)CSc1nc(-c2ccccc2)c(-c2ccccc2)o1,.,0.3,0.2,1,82*,71*
Cc1ccc2nc(-c3ccccn3)cc(C(=O)NC3CCN(C)CC3)c2c1,6,0.9,1,3,-3,11
NC(=O)C1CCN(S(=O)(=O)c2cccc(S(=O)(=O)N3CCCCC3)c2)CC1,-15,0.6,0.9,2,14,36
Cc1nc(N(C)Cc2ccccc2)c2nnn(Cc3ccccc3)c2n1,.,0,0,-14,100*,98*
CCOC(=O)c1ccc(N2C(=O)CC(N3CCC(Nc4ccc(F)cc4)CC3)C2=O)cc1 (stereo unspecified),.,0.8,0.8,-3,22,19
O=C(COc1ccccc1)NC(NC(=S)Nc1ccccc1C(=O)O)C(Cl)(Cl)Cl (stereo unspecified),.,0.2,0.9,6,10,82*
c1coc(-c2nn3c(Cn4nnc5ccccc54)nnc3s2)c1,-9,0.5,0.2,9,76*,45
Cc1ccc(C)c(S(=O)(=O)N2CCN(CC(=O)Nc3cc(C)on3)CC2)c1,5,2.3*,0.9,0,12,-127
COc1ccc(-c2nnc(SCC(=O)N3CCCC3)o2)cc1OC,-3,.,.,.,.,.
Cc1cc(C)n(-c2nnc(C)n2NS(C)(=O)=O)n1,-13,1.2,1.1,2,-7,-25
O=C(CN1C(=O)NC2(CCCCCC2)C1=O)N1CCN(S(=O)(=O)c2ccc(Cl)cc2)CC1,.,0.9,0.9,-4,8,10
Cc1ccc2[nH]c(=O)c(C(c3nnnn3CC3CCCO3)N3CCCc4ccccc43)cc2c1 (stereo unspecified),26,0.4,0.6,-24,40,60*
CCn1c(SC(C)C(=O)O)nc2sc3c(c2c1=O)CCC3 (stereo unspecified),-2,0.3,1.1,-14,-5,74*
